Results taken from ChEMBL document CHEMBL1145228, “Anti-coxsackievirus B3 activity of 2-amino-3-nitropyrazolo[1,5-a]pyrimidines and their analogs” (Bioorg Med Chem Lett, 2005).
In brackets after ≈: the same amount, converted by molar mass.

Key:
K562 = experiment: Growth inhibitory concentration against human chronic myeloid leukemic cells; type: functional
Outline: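 K-562 suspension cells (1 × 10^4) exposed to 10 twofold dilutions for 72h at 37°C, 5% CO2; proliferation counted with an electronic cell analyzer (CASY); GI50 reported.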

[1] = Therapeutic index (ratio of CC50 and IC50) was determined; NA denotes ''Not active''; type: cell-based; conditions: human, hela
Outline: (§1)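 TI computed by dividing mean HeLa CC50 (72h crystal violet cytotoxicity) by mean IC50 from the CVB3 CPE inhibition assay in HeLa cells.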

L929 = experiment: Growth inhibitory concentration against mouse fibroblast cells; type: functional
Outline: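 L-929 fibroblasts (1 × 10^4) added to 10 twofold dilutions and incubated 72h at 37°C, 5% CO2; growth measured by optical density after methylene blue staining; GI50 reported.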

HeLa = experiment: Inhibitory concentration against Coxsackievirus B3 in HeLa cells; type: functional, cell-based; conditions: Homo sapiens
[2] = Cytotoxic concentration against human cervix carcinoma cells
Outline: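 Confluent HeLa monolayers exposed 72h (37°C, 5% CO2) to twofold serial dilutions in duplicate; cells fixed and stained with crystal violet–formalin, read spectrophotometrically; CC50 = 50% cytotoxic concentration.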

[3] = Therapeutic index (ratio of CC50 and IC50) was determined; type: cell-based; conditions: human, HeLa cells; read-out: TI; outline: as §1
[4] = Partition coefficient (logP); type: physicochemical; conditions: octanol/water

SMILES | GI50 (K562) | TI [1] | GI50 (L929) | IC50 (HeLa) | CC50 [2] | selectivity ratio [3] | logP [4]
CCSC(N)NCc1cc(O)n2nc(N)c([N+](=O)[O-])c2n1 (centres undefined) | > 50 µg/mL | Not Active | > 50 µg/mL | > 50 µg/mL | > 50 µg/mL |  | 
Nc1nn2c(O)cc(CCl)nc2c1[N+](=O)[O-] | > 50 µg/mL | Not Active | > 50 µg/mL | > 50 µg/mL | > 50 µg/mL |  | 
Nc1nn2c(O)cc(CN3CCN(CCO)CC3)nc2c1[N+](=O)[O-] | > 50 µg/mL | Not Active | > 50 µg/mL | > 50 µg/mL | > 50 µg/mL |  | 
Nc1nn2c(O)cc(CNCCO)nc2c1[N+](=O)[O-] | > 50 µg/mL | Not Active | > 50 µg/mL | > 50 µg/mL | > 50 µg/mL |  | 
NC(=S)NNCc1cc(O)n2nc(N)c([N+](=O)[O-])c2n1 | > 50 µg/mL | Not Active | > 50 µg/mL | > 50 µg/mL | > 50 µg/mL |  | 
NC(=NCc1cc(O)n2nc(N)c([N+](=O)[O-])c2n1)SCc1ccccc1 | > 50 µg/mL | Not Active | > 50 µg/mL | > 50 µg/mL | > 50 µg/mL |  | 
COc1ccc(NNCc2cc(O)n3nc(N)c([N+](=O)[O-])c3n2)cc1 | 5.1 µg/mL (≈ 14.8 µM) |  | > 50 µg/mL | 17.5 µg/mL (≈ 50.8 µM) | 66.3 µg/mL (≈ 192 µM) | 3.8 | 2.46
CCN(CC)C(=O)N1CCN(Cc2cc(O)n3nc(N)c([N+](=O)[O-])c3n2)CC1 | > 50 µg/mL | Not Active | > 50 µg/mL | > 50 µg/mL | > 50 µg/mL |  | 
Nc1nn2c(O)cc(-c3ccccc3F)nc2c1[N+](=O)[O-] | > 50 µg/mL |  | > 50 µg/mL | 20.3 µg/mL (≈ 70.4 µM) | 66.5 µg/mL (≈ 230 µM) | 3.2 | 2.34
Nc1nn2c(O)cc(CN3CCN(C(c4ccccc4)c4ccccc4)CC3)nc2c1[N+](=O)[O-] | 9 µg/mL (≈ 19.6 µM) | Not Active | 19.9 µg/mL (≈ 43.3 µM) | > 50 µg/mL | 14.8 µg/mL (≈ 32.2 µM) |  | 3.73
Nc1nn2c(O)cc(CNNCCO)nc2c1[N+](=O)[O-] | > 50 µg/mL | Not Active | > 50 µg/mL | > 50 µg/mL | > 50 µg/mL |  | 
Nc1nn2c(O)cc(-c3ccc(F)cc3)nc2c1[N+](=O)[O-] | > 50 µg/mL |  | > 50 µg/mL | 50.3 µg/mL (≈ 174 µM) | > 100 µg/mL | > 2 | 2.34
CCN(CC)C(=S)SCc1cc(O)n2nc(N)c([N+](=O)[O-])c2n1 | 33.1 µg/mL (≈ 92.9 µM) | Not Active | > 50 µg/mL | > 50 µg/mL | > 50 µg/mL |  | 3.06
Nc1nn2c(O)cc(-c3cc([N+](=O)[O-])c(Cl)cc3Cl)nc2c1[N+](=O)[O-] | > 50 µg/mL |  | > 50 µg/mL | 3.94 µg/mL (≈ 10.2 µM) | > 100 µg/mL | > 25.6 | 2.77
Nc1nn2c(O)cc(-c3ccccc3)nc2c1[N+](=O)[O-] | > 50 µg/mL |  | > 50 µg/mL | 29.6 µg/mL (≈ 109 µM) | > 100 µg/mL | > 3.4 | 2.54
Nc1nn2c(O)cc(CNNc3ccc(F)cc3)nc2c1[N+](=O)[O-] | 19.7 µg/mL (≈ 59.1 µM) |  | 41.4 µg/mL (≈ 124 µM) | 5.81 µg/mL (≈ 17.4 µM) | > 100 µg/mL | > 17.2 | 2.65
NNCc1cc(O)n2nc(N)c([N+](=O)[O-])c2n1 | 26.5 µg/mL (≈ 111 µM) | Not Active | 35.2 µg/mL (≈ 147 µM) | 66.5 µg/mL (≈ 278 µM) | 42.6 µg/mL (≈ 178 µM) |  | 0.42
Nc1nn2c(O)cc(CNNc3ccc(S(=O)(=O)O)cc3)nc2c1[N+](=O)[O-] | > 50 µg/mL | Not Active | > 50 µg/mL | > 50 µg/mL | > 50 µg/mL |  | 
